ChEMBL document CHEMBL4014346, “Lead Optimization Generates CYP11B1 Inhibitors of Pyridylmethyl Isoxazole Type with Improved Pharmacological Profile for the Treatment of Cushing's Disease” (J Med Chem, 2017)

Key:
[1] = Plasma concentration in Sprague-Dawley rat at 100 mg/kg, po administered as single dose after 1 hr by HPLC-MS/MS analysis; type: ADME, organism-based
Outline: (§1)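 One female Sprague-Dawley rat dosed orally with a suspension in 0.5% porcine gelatin/5% mannitol in water, under 2% isoflurane. Tail-vein blood in citrate; plasma precipitated with acetonitrile containing diphenhydramine internal standard and quantified by HPLC-MS/MS.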

Salmonella typhimurium = test: Mutagenicity in Salmonella typhimurium TA7001/7002/7003/7004/7005/7006 up to 100 uM by Ames 2 assay; type: toxicity; conditions: salmonella enterica subsp. enterica serovar typhimurium
Outline: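 AMES II kit with Salmonella typhimurium TA98 and TA7001–TA7006, run with or without rat liver S9 fraction according to the kit instructions.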

[2] = target: T1, Cytochrome P450 11B1, mitochondrial (Rattus norvegicus, UniProt P15393); test: Inhibition of rat CYP11B1 expressed in hamster V79MZ cells using [1,2-3H]-11-deoxycorticosterone as substrate after 6 hrs by HPLC analysis; type: cell-based
T1 sequence (P15393 whole entry): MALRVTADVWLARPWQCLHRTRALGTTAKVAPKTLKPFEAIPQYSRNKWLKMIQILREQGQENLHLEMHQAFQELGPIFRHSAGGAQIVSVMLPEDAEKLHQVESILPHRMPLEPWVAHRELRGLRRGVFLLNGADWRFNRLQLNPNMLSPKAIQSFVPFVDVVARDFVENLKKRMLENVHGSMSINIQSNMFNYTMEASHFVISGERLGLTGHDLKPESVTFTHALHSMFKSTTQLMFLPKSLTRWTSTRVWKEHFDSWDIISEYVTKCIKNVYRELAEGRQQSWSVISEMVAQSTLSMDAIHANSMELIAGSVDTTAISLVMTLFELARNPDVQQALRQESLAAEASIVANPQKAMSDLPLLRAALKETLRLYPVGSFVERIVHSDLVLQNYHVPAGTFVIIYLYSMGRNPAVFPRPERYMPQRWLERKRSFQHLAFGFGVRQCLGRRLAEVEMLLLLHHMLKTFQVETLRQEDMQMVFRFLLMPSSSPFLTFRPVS
Outline: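 V79MZ cells expressing recombinant human CYP11B1 or CYP11B2, or rat CYP11B1, incubated with [1,2-³H]-11-deoxycorticosterone (100 nM) and inhibitor over a range of concentrations; ketoconazole as reference.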

[3] = Cytotoxicity against HEK293 cells assessed as reduction in cell viability after 66 hrs by MTT assay; type: cell-based; conditions: human
Outline: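 HEK293 cells seeded at 2x10⁵ per well; 4 h later, compound added at 100–6.25 µM in quadruplicate in 1% DMSO. MTT read-out at 570 nm after 66 h against vehicle control; IC20 derived by curve fitting.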

CYP17A1 = target: T2, CYP17A1 (Homo sapiens, UniProt P05093); test: Inhibition of human CYP17A1 expressed in Escherichia coli membranes at 2 uM using [3H]-progesterone as substrate after 30 mins in presence of NADPH by HPLC analysis relative to control; type: ADME, cell membranes; conditions: Escherichia coli membranes expressing human CYP17A1, probe [3H]-progesterone
T2 sequence (P05093 whole entry): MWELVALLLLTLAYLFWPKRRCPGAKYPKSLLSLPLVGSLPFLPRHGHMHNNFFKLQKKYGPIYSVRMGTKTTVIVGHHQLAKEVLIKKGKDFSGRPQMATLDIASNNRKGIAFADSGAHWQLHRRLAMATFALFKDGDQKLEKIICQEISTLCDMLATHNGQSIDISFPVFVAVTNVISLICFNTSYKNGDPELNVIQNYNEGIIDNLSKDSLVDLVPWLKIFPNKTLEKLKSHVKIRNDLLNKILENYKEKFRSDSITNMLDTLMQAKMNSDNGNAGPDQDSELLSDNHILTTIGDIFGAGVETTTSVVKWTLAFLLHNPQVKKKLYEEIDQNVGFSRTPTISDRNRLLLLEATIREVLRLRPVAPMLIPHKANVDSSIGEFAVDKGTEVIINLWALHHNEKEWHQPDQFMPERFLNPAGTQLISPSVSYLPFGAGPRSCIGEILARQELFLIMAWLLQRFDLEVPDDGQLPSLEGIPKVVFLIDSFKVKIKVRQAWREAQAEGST
Outline: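 Human CYP17A1 expressed in E. coli; [³H]-progesterone (25 µM) as substrate with NADPH cofactor; test compounds at 2 µM; abiraterone and ketoconazole as references.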

CYP2D6 = CYP2D6 (Homo sapiens, UniProt P10635); test: Inhibition of recombinant human CYP2D6 expressed in baculovirus infected insect cell microsomes at 1 uM relative to control; type: ADME
Outline: (§2)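 Recombinant human CYP1A2, 2B6, 2C9, 2C19, 2D6 and 3A4 in baculovirus-infected insect-cell microsomes, assayed per kit instructions; test compound at 1 µM, percent inhibition.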

CYP2B6 = target: T3, CYP2B6 (Homo sapiens, UniProt P20813); test: Inhibition of recombinant human CYP2B6 expressed in baculovirus infected insect cell microsomes at 1 uM relative to control; type: ADME; outline: as §2
T3 sequence (P20813 whole entry): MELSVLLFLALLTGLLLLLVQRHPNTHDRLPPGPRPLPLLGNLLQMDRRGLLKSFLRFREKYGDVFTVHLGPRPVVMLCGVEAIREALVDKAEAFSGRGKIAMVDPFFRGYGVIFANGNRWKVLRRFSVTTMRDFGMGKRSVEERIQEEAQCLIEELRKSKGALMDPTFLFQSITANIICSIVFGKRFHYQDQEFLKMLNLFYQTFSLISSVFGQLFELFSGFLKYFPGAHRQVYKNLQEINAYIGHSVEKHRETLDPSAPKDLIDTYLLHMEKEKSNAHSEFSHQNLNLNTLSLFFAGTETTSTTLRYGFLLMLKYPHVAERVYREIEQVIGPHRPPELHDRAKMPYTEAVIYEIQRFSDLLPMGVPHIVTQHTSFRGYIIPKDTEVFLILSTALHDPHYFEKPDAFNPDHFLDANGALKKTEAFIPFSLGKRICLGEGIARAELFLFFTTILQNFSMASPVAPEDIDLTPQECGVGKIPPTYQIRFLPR

[4] = Plasma concentration in Sprague-Dawley rat at 100 mg/kg, po administered as single dose after 4 hrs by HPLC-MS/MS analysis; type: ADME, organism-based; outline: as §1

Sequence of CYP2D6 (P10635 whole entry): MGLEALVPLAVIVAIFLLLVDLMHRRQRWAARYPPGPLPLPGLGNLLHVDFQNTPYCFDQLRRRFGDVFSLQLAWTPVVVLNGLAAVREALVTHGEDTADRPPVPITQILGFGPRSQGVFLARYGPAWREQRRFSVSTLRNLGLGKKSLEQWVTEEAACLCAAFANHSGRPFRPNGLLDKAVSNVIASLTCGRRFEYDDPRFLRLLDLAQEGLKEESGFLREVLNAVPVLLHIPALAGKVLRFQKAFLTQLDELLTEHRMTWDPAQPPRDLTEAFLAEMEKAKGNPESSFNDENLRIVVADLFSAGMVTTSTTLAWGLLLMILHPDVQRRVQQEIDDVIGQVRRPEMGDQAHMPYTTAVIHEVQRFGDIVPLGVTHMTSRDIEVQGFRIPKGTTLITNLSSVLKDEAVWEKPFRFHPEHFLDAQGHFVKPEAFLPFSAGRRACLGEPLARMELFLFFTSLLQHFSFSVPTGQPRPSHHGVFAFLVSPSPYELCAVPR

Row | concentration at 1 h [1] [µM] | IC50 [2] [µM] | inhibition at 0.5 h, 2 µM (CYP17A1) [%] | inhibition at 1 µM (CYP2D6) [%] | inhibition at 1 µM (CYP2B6) [%] | concentration at 4 h [4] [µM] | SMILES | Activity (Salmonella typhimurium) | IC20 at 66 h [3] [µM]
1 | 2.5 | 4 | ≤ 9 | 0 | 3 | 0.3 | Cc1cncc(Cc2cc(-c3ccccc3)no2)c1 | Non-Toxic | 28
2 | 19.7 | 1.8 | ≤ 9 | 8 | 19 | 106 | COc1cncc(Cc2cc(-c3ccccc3)no2)c1 | Non-Toxic | 42
